High-throughput results from PubChem BioAssay.
Most compounds without a hit are left out; they make up all but 3.8% or so of the library.
MrgX1 allo act: human MrgX1 positive allosteric modulation, primary screen; AID 588675; Q96LB2; 0.63% of 310,000 active; B-score at 10 µM; MrgX1-HEK293, Fluo-4 calcium flux, FDSS; stronger effect = higher value;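 active = plate-corrected calcium response at least 3 library SD above typical, normal starting fluorescence, not activating the receptor alone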;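 note: compound read alongside a low EC10 to EC30 dose of BAM8-22 agonist; peak minus trough fluorescence over baseline measured at the second addition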
Target sequence (Q96LB2 whole entry, looked up): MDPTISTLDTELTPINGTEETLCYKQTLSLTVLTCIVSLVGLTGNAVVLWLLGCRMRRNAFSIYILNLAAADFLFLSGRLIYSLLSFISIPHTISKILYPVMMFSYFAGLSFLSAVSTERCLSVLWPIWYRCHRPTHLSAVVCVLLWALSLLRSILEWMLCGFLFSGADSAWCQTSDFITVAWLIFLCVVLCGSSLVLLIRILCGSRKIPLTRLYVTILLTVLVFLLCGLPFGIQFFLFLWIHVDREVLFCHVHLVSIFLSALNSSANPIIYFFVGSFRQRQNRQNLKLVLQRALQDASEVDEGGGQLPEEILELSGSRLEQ
Lipid droplet: hepatic lipid droplet formation modulation; AML12 mouse hepatocytes, oleate lipid droplets, BODIPY imaging; inhibition, % at 6.5 µM; 0.4% of 240,000 active; AID 1656;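 active = lipid droplet intensity inhibited by at least 50%, with more than 500 cells counted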
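Assay system: AML12 mouse liver cells | Compound dosing: One dose, 6.5 µM compound | Read-out basis: Droplet intensity reduction, % inhibition | Measured by: Fluorescence imaging, 20x objective, two fields per well | Schedule: Overnight treatment with compound plus oleate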
RGS4 block: inhibitors of human RGS4; B-score at 10 µM; AID 463165; 0.45% of 310,000 active; HEK293 M3R/RGS4 inducible, Fluo-4 calcium flux; stronger effect = higher value; triggered by carbachol at its EC20;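 active = B-score, a plate-corrected calcium signal, over three deviations above library mean, with baseline fluorescence within five deviations of library mean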;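 note: RGS4 expression induced by doxycycline in cells with stable M3 receptor; B-score is computed from the integrated fluorescence ratio over baseline after carbachol; higher B-score means a larger calcium signal and so more RGS4 inhibition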
Target sequence (P49798 whole entry, looked up): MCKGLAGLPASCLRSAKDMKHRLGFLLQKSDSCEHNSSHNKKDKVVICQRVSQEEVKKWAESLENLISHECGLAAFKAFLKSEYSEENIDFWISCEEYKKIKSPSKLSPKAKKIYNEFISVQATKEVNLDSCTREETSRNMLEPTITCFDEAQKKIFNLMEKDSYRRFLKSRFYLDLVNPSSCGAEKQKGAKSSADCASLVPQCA
MrgX1 antagonist: human MrgX1 receptor antagonism, primary screen. MRGX1-HEK293 calcium flux, Fluo-4, BAM8-22 antagonism; stronger effect = lower value. B-score at 10 µM. Q96LB2. 1.3% of 310,000 active;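 active = calcium-response B-score plate-corrected more than 3 library SD below zero, starting fluorescence within 5 deviations, no agonist response on first addition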;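 note: peak minus trough fluorescence over baseline after final BAM8-22 challenge near maximal dose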
MrgX1 agonist: agonists of human MrgX1 receptor; B-score at 10 µM; 0.44% of 310,000 active; MrgX1-HEK293 cells, Fluo-4 calcium fluorescence, agonist mode; stronger effect = higher value; Q96LB2;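 active = calcium response B-score plate-corrected fluorescence ratio at least 3 library SD, with starting fluorescence B-score inside 5 SD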
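Test system: Stable human MrgX1 HEK293 cell line | Schedule: Overnight plating before 1 h dye loading | Read-out basis: Baseline-normalised fluorescence change ratio, B-scored | Detection: Kinetic calcium dye fluorescence, Fluo-4 NW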
RGS4 act: potentiators or activators of RGS4; HEK293 M3R/inducible RGS4, carbachol calcium flux Fluo4; stronger effect = lower value; B-score at 10 µM; 0.92% of 310,000 active; AID 463111;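 active = B-score of the integrated calcium signal more than 4 SD below the library mean, with starting fluorescence not abnormally high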;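 note: negative B-score means reduced calcium response which marks RGS4 activation or potentiation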
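Also added: carbachol at ECmax as muscarinic agonist stimulus; Assay system: HEK293 cells with stable M3R and inducible RGS4; Timing: overnight RGS4 induction, 30 min dye load 37 °C, 20 min compound RT; Measured by: Fluo4-AM (2 µM) calcium-flux fluorescence, kinetic read.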
The depositor's hits bear a star; i = inactive; · = no result given.

SMILES | MrgX1 allo act | Lipid droplet | RGS4 block | MrgX1 antagonist | MrgX1 agonist | RGS4 act
Cc1ccc(C(CNS(=O)(=O)c2ccc(C)cc2)N2CCN(C)CC2)cc1 (configuration not stated) | i | · | i | i | i | i
O=C(Nc1ccc(C(=O)N2CCOCC2)cc1)c1cccc(Br)c1 | i | 2 | i | i | i | i
CCCC1=Nc2cc(C(=O)N3CCN(c4ccccn4)CC3)ccc2Sc2ccc(C)cc21 | i | 11 | i | i | i | -7.5*
COc1ccc(NC(=S)NC(=O)C2CCCCC2)cc1 | i | -13 | i | i | i | i
CN(C)c1ccc(/C=C(\C#N)C(=O)c2ccccc2)cc1 | i | 32 | i | -6.3* | i | i
OC(CCCN1CCCCC1)(c1ccccc1)c1ccccc1 | i | 1 | i | i | i | i
COc1cccc(C2c3c(-c4cc(Cl)c(C)cc4O)n[nH]c3C(=O)N2Cc2cccnc2)c1 (configuration not stated) | i | 13 | 11* | i | i | i
CCOC(=O)c1cc(N)cc([N+](=O)[O-])c1 | i | 4 | i | i | i | i
O=c1c2ccccc2ncn1-c1ccccc1[N+](=O)[O-] | 13* | 3 | i | i | i | i
CCN1C(=O)/C(=C2\SC(=S)N(NC(=O)c3ccccc3O)C2=O)c2ccccc21 | 15* | -1 | i | i | i | i
Cc1cc(NC(=O)c2c([N+](=O)[O-])c(C)nn2C)no1 | i | · | i | -5* | i | i
COc1ccc(-c2nn(-c3ccccc3)cc2C(=O)OCC(=O)c2ccc(C)c([N+](=O)[O-])c2)cc1 | i | 9 | i | i | i | i
Clc1ccc(CSc2snnc2-c2ccccc2)cc1 | i | -2 | i | i | i | -7.2*
Cc1cc(C(=O)COC(=O)CC2Sc3ccccc3NC2=O)c(C)n1-c1cccc(C(F)(F)F)c1 (configuration not stated) | i | -1 | i | i | i | -8.2*
CCCCCc1ccc(OCCCC[n+]2cccc(C)c2)c(CCCCC)c1 | i | -31 | i | i | i | -8.7*
CC(C)=CCOc1c2ccoc2cc2oc(=O)ccc12 | i | 6 | i | -5.7* | i | i
O=[N+]([O-])c1cc([N+](=O)[O-])c(Oc2ccccc2F)cc1NN1CCCCC1 | i | 0 | i | i | i | -7*
Fc1ccc2c(c1)Sc1ccc(Cl)cc1CC2N1CCN(CCC2OCCO2)CC1 (configuration not stated) | i | · | i | i | i | -7.3*
CC(C)NC(=O)c1onc(CSc2ccc(Cl)cc2)c1C(=O)NC(C)C | i | · | i | i | i | i
CN(C)CCCN(C(=O)c1ccc(S(=O)(=O)N2CCc3ccccc3C2)cc1)c1nc2ccc(F)cc2s1 | i | -27 | i | i | i | i
Cc1ccc2nc(-c3ccccc3)cc(C(=O)N3CCN(c4ccccc4O)CC3)c2c1 | i | · | i | i | i | -8.6*
Cc1cc(NS(=O)(=O)c2ccc(NC(=S)NC(=O)c3ccc(F)cc3)cc2)no1 | i | 2 | i | i | i | i
O=C(NN1C(=O)C2C(c3ccccc3)C=CC(c3ccccc3)C2C1=O)c1ccccc1 (configuration not stated) | i | -8 | i | i | i | i
Cc1ccccc1Cn1c(=N)n(CC(=O)c2ccco2)c2ccccc21 | i | · | i | i | i | i
Cc1nc(N2CCOCC2)c2c(C)c(C(=O)Nc3ccc(F)cc3Cl)sc2n1 | i | 4 | i | i | i | i
SMILES | MrgX1 allo act | Lipid droplet | RGS4 block | MrgX1 antagonist | MrgX1 agonist | RGS4 act
NC1=NC[C@@H](Cc2ccc(O)cc2)N1CCc1cccc2ccccc12 | i | 17 | i | i | i | i
COC(=O)c1ccc(/C=N/OCC(=O)NCc2ccc(F)cc2)cc1 | i | 0 | i | -5.4* | i | i
C#CCOc1c(Br)cc(/C=N/O)cc1OCC | 7.9* | 12 | i | i | i | i
O=C(NCc1ccccc1Cl)c1ccc2c(c1)OCO2 | i | 20 | i | i | i | i
COc1ccc(NC(=O)N2CCN(c3nc(-c4cccc(OC)c4)cs3)CC2)cc1 | i | -5 | i | i | i | -7*
CCC(=O)Nc1cccc(C2=NOC3(C2)C[C@@H](C(N)=O)N(C(=O)COc2ccc(Cl)cc2)C3)c1 (some centres not stated) | 8.9* | -3 | i | i | i | i
COc1ccc(Cl)cc1C(=O)NNC(=S)NC(=O)c1cc(-c2ccccc2)nc2ccccc12 | i | · | i | -6.5* | i | -9.8*
CC(OC(=O)/C=C/c1ccc(Br)cc1)C(=O)N1CCOCC1 (configuration not stated) | i | · | i | -8* | i | i
Cc1cc(C)c(C(N)=O)c(Nc2cccc(Cl)c2)n1 | i | -7 | i | i | i | i
C=CCc1cccc2cc(C(=O)Nc3cccc(C(=O)O)c3)c(=O)oc12 | 7.6* | 1 | i | i | i | i
CCOc1ccc(N2C(=O)CC(NCCNc3ccc(C(=O)c4cccs4)cc3)C2=O)cc1 (configuration not stated) | i | 2 | i | i | i | i
CCOC(=O)c1ccc2c(c1)n(CCO)c(C)[n+]2CC | i | · | i | i | i | i
CCOc1ccc(NC(=S)N(C)C)cc1 | i | -14 | i | i | i | i
Cn1c(-c2c(N)n(C3CCCC3)c3nc4ccccc4nc23)nc2ccccc21 | i | · | i | -7.4* | i | -9*
Cc1ccc(NC(=O)N2CCCC2C(=O)Nc2ccc(-n3cnnn3)c(C)c2)cc1 (configuration not stated) | i | 12 | i | i | i | i
CCNC(=O)NC(=O)COC(=O)C1CSC2(C)CCC(=O)N12 (configuration not stated) | i | 23 | i | i | i | i
Cc1ccc(C(=O)NCCn2c(N)c(C#N)c3nc4ccccc4nc32)cc1 | i | · | i | i | i | i
CN(C)S(=O)(=O)c1ccc(C(=O)NCc2nnc(SCC(=O)NCc3ccco3)o2)cc1 | i | -7 | i | i | i | i
COC(=O)C1=C(C)N(Cc2ccco2)C(=O)/C1=C\c1ccc([N+](=O)[O-])cc1 | i | 5 | i | i | 28* | i
